Source: PubChem BioAssay (The Scripps Research Institute Molecular Screening Center)
V1aR counter = V1a receptor agonism, counter-screen for OXTR agonists. 320,000 compounds, 0.25% hits. CHO-V1R cells, Fluo-8 calcium fluorescence, agonist mode; 0% DMSO, 100% 3 nM vasopressin. activation, % at 3 µM. P37288. AID 2797;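 active = activation above the mean activation of all tested compounds plus 3 SD, per screening run, cut at about 20% in these data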;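 also: signal is peak over basal fluorescence ratio across a 100 second FLIPR read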
TRPML3 ag = human mucolipin-3 channel agonism. 220,000 compounds, 0.29% hits. Q8TDD5. HEK293 TRPML3-YFP, Fluo-8 calcium fluorescence; 100% = the carbachol control signal. activation, % at 3 µM;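 active = activation above its plate's cutoff, the mean activation of the plate's test wells plus 3 SD, cut at about 12% in these data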
Target sequence (Q8TDD5 whole entry, looked up): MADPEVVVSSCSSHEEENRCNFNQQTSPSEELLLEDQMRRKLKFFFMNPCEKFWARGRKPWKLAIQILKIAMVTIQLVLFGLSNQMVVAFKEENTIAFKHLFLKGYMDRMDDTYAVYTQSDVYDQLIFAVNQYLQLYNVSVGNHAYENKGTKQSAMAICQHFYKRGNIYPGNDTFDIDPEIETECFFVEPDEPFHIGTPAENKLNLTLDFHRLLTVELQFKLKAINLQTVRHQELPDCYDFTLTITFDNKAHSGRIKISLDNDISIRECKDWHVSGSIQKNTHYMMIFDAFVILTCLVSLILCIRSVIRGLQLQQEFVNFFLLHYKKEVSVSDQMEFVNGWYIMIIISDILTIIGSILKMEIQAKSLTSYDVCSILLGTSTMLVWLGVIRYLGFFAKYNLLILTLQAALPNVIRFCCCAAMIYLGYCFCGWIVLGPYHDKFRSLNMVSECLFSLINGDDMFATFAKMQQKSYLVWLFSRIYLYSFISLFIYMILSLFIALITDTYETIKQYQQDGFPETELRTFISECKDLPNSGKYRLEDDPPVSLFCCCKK
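Material: TRPML3-YFP stable HEK293 cells | Dosing: One concentration, 3 µM nominal, 0.3% DMSO | Timing: 125 s total fluorescence read per well | Technique: Fluo-8 calcium dye fluorescence, ex 470-495, em 515-575 nm | Measure: Percent activation from peak-to-basal fluorescence ratio, scaled between DMSO and carbachol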
zfTRPN1 agonist = agonists of zebrafish TRPN1 channel. HEK293 zebrafish TRPN1-YFP, Fluo-8 calcium fluorescence; 100% = response to 87 µM carbachol. activation, % at 3 µM. 220,000 compounds, 0.18% hits;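 active = activation above its plate's cutoff, the mean activation of test wells on that plate plus 3 SD, cut at about 19% in these data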
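Material: zebrafish TRPN1-YFP in HEK293 cells; Doses: single test compound dose, 3 µM nominal, 0.3% DMSO; Timing: dye loading 1 h at 37 °C, then 30 min room temperature; Technique: intracellular calcium fluorescence with Fluo-8; Benchmarks: high carbachol 87 µM, low DMSO alone.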
OXTR potentiate = potentiates the human oxytocin receptor response | P30559 | CHO-OTR cells, Fluo-8 calcium fluorescence, potentiator mode; 0% = oxytocin EC15, 100% = EC100 | activation, % at 3 µM | 320,000 compounds, 0.061% hits | AID 2445;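 active = activation above that plate's cutoff, the mean activation of tested compounds plus 3 SD, cut at about 6.6% in these data, passing the limit was not always enough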
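Material: human OTR in CHO cells. Compound: 3.0 µM, one dose. Timing: compound 6 min at room temperature before oxytocin, 100 s read. Evaluation: % activation of max/min ratio relative to oxytocin controls. Replication: single well per compound, singlicate. Signal: Fluo-8 calcium dye fluorescence.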
OXTR ag = agonists of human oxytocin receptor. CHO-OTR cells, Fluo-8 calcium fluorescence; normalized: DMSO 0%, oxytocin 100%. activation, % at 3 µM. P30559. 320,000 compounds, 0.32% hits;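 active = activation above the mean of all tested compounds plus 3 SD, cutoff set per screening run, cut at about 20% in these data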;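 also: peak over basal fluorescence ratio from a 100 s FLIPR kinetic read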
TRPN1 ag 2 = zebrafish TRPN1 agonism as TRPML3 agonist counter-screen | shares compounds with TRPML3 ag | HEK293 zebrafish TRPN1-YFP, Fluo-8 calcium fluorescence; scaled: carbachol wells 100%, DMSO wells 0% | activation, % at 3 µM | 310 compounds, 10% hits | AID 1525;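 active = mean activation over replicates above a set limit taken from the earlier TRPN1 channel primary screen, cut at about 19% in these data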
TRPML3 confirm = confirmation of human TRPML3 channel agonists; shares compounds with TRPML3 ag; HEK293 TRPML3-YFP, Fluo-8 calcium fluorescence; 100% set by carbachol, 0% by DMSO; activation, % at 3 µM; 310 compounds, 80% hits;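 active = activation above a set limit derived from the earlier primary screen, cut at about 12% in these data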
Numbers stand for hits; n = inactive; x = no result given. Hits are enriched below; roughly 0.58% of the tested compounds scored in any of these assays.

SMILES	V1aR counter	TRPML3 ag	zfTRPN1 agonist	OXTR potentiate	OXTR ag	TRPN1 ag 2	TRPML3 confirm
O=S(=O)(Cc1cc(Cl)nc(-c2ccccc2)n1)c1ccccc1	n	19	n	n	n	n	35
COc1ccccc1N(C)S(=O)(=O)c1ccc(Cl)c(C(=O)OCc2c(C)noc2C)c1	n	41	n	n	n	n	39
Cc1cc(C)cc(N2C(=O)CSC2c2cccs2)c1 (stereo not given)	n	16	n	n	n	n	16
COc1cc(S(=O)(=O)N2CCCCCC2)ccc1Cl	n	44	n	n	n	n	61
COc1ccc(C2NCCn3cccc32)cc1 (stereo not given)	n	n	n	n	n	x	x
COc1ccc(C(C)(C)C)cc1NC(=O)c1cc(S(=O)(=O)N(C)C)ccc1N1CCCC1	n	34	n	n	n	n	33
Cc1ccccc1OCC(=O)Nc1cc(S(=O)(=O)N2CCCCC2)ccc1N1CCN(C)CC1	n	21	n	n	n	n	23
Cc1ccccc1OCC(=O)Nc1ccccc1N1CCOCC1	n	47	n	n	n	n	57
O=S(=O)(c1ccc2ccccc2c1)N1CCCCCC1	n	81	n	n	n	n	62
COc1ccc(NC(C)(C)c2nnnn2-c2c(C)cccc2C)cc1	n	21	n	n	n	n	n
Cc1ccc(S(=O)(=O)n2nccc2-c2c(-c3ccccc3)noc2C)cc1	n	120	n	n	n	n	94
COc1ccccc1C1(CC(=O)N2CCCCC2)CCOC(C(C)C)C1 (stereo not given)	n	14	n	n	n	n	n
CCOC(=O)C1CCCN(C2=NC(=O)/C(=C/c3ccc(OC)cc3)S2)C1 (stereo not given)	n	x	x	n	n	x	x
COc1cc(S(=O)(=O)N(C)C2CCCCC2)c(C)cc1C	x	54	n	x	x	n	63
CC(=O)N1CCN(c2ccccc2NC(=O)COc2ccccc2C)CC1	n	n	n	n	n	x	x
COc1cc(S(=O)(=O)N2CCN(C)CC2)ccc1Cl	n	n	n	n	n	x	x
O=C(c1ccco1)N1N=C(c2ccc(Br)cc2)CC1c1ccco1 (stereo not given)	n	x	x	n	n	x	x
Cc1cccc(/C=N/n2c(-c3cc(-c4ccccc4)n[nH]3)n[nH]c2=S)c1	n	n	n	n	n	x	x
CCCCCc1ccc(OCCCC[n+]2ccccc2)c(CCCCC)c1	n	n	n	n	n	x	x
COc1cc(NC(=O)Cc2nn(C)c(=O)c3ccccc23)cc(OC)c1OC	n	n	n	n	n	x	x
O=C(CSc1ccc2c(c1)OCCO2)Nc1ccc(Br)cc1	n	n	n	n	n	x	x
CCOC(=O)c1c(C)[nH]c(C)c1C(=O)CN1C(=O)NC2(CCCCCC2)C1=O	n	x	x	n	n	x	x
O=S(=O)(c1ccc2ccccc2c1)N1CCCCC1	n	16	n	n	n	n	12
CCN(CC)CCOC(=O)c1ccc(NC(=O)CCCN2C(=O)/C(=C\c3cccs3)SC2=S)cc1	n	x	x	n	n	x	x
Cc1ccc(Oc2ccc(Cl)cc2N)cc1	n	16	n	n	n	n	n
SMILES	V1aR counter	TRPML3 ag	zfTRPN1 agonist	OXTR potentiate	OXTR ag	TRPN1 ag 2	TRPML3 confirm
S=c1[nH]ccn1-c1ccccc1Cl	n	n	n	n	n	x	x
CCCn1c(SCC(=O)N(C)CC(=O)Nc2ccc(C)cc2)n[nH]c1=O	n	x	x	n	n	x	x
Cc1cccn2cc(CNC(=O)C3CCCCC3)nc12	n	n	n	n	n	x	x
Cc1onc(-c2ccccc2)c1C(=O)N(Cc1ccco1)Cc1cccs1	x	29	n	x	x	n	19
Cc1noc(NS(=O)(=O)c2ccc(NC(=O)c3cnc4scc(C)n4c3=O)cc2)c1C	n	n	n	n	n	x	x
COc1ccc(/C=C2\SC(=S)N(CCC(=O)N3CCCCC3)C2=O)cc1	n	x	x	n	n	x	x
CCCC(C(=O)NNC(=O)c1cc(C)oc1C)c1ccccc1 (stereo not given)	n	x	x	n	n	x	x
Cc1onc(-c2ccccc2)c1C(=O)NCc1ccco1	n	n	n	n	n	x	x
CC1(C)CSC(=S)N1S(=O)(=O)c1ccccc1	n	32	n	n	n	n	20
COc1ccc(S(=O)(=O)NC2CCCC2)c(Cl)c1Cl	n	35	n	n	n	n	48
CN(C)S(=O)(=O)c1ccc(N2CCCC2)c(C(=O)Nc2ccc(F)cc2F)c1	n	x	x	n	n	x	x
CC(C)c1ccc(S(=O)(=O)N2CCCCC2)cc1	n	15	n	n	n	n	15
CC(NC(=O)c1ccc(Cl)cc1Cl)C(c1ccccc1)N1CCOCC1 (stereo not given)	n	n	n	n	n	x	x
COc1ccc(S(=O)(=O)NNC(=O)c2cccs2)cc1	n	n	n	n	n	x	x
Cc1cc(C(C)(C)C)oc1C(=O)N(CC(=O)NC1CCCC1)c1c(C)cccc1C	n	44	n	n	n	n	72
Cc1cc(C(C)(C)C)oc1C(=O)N(CC(=O)NC1CCCC1)c1ccc(F)cc1	n	n	n	n	n	x	x
O=S(=O)(Oc1ccccc1N1CCCCC1)c1ccccc1	n	13	n	n	n	n	14
CCN(CC)S(=O)(=O)c1cc(C)ccc1SC	n	n	n	n	n	x	x
COc1cc(C)nc(N(Cc2ccccc2)S(=O)(=O)c2ccc(C)cc2)n1	n	27	n	n	n	n	50
COc1cccc(-n2cnc3scc(-c4cccs4)c3c2=O)c1	n	n	n	n	n	x	x
Cc1onc(-c2ccc(Cl)cc2)c1-c1ccnn1S(=O)(=O)c1cccc(C(F)(F)F)c1	n	33	n	n	n	n	51
O=C(c1ccc([N+](=O)[O-])cc1)N(Cc1ccc(Cl)cc1Cl)N1C(=O)CCCC1=O	n	16	n	n	n	n	25
CCC1CCCCN1S(=O)(=O)c1ccc(S(=O)(=O)N(Cc2ccccn2)CC2CCCO2)cc1 (stereo not given)	n	28	n	n	n	n	96
COCCN=C1N[C@@H](c2cccc(C(F)(F)F)c2)C(C(=O)OC)=C(C)N1Cc1ccccc1	n	x	x	n	n	x	x
O=C(O)c1cccc(CN2C(=O)c3ccccc3C2=O)c1	n	x	x	n	n	x	x
CCC1CCCCN1S(=O)(=O)c1ccc(S(=O)(=O)N(Cc2cccs2)C2CC2)cc1 (stereo not given)	n	95	n	n	n	n	112
CN1CCCN(S(=O)(=O)c2ccc3ccccc3c2)CC1	n	x	x	n	n	x	x
